Experiments:
Escherichia coli = assay: Antibacterial activity against Escherichia coli ATCC 11230 at 5 ug after 24 hrs by agar disk diffusion assay; assay type: functional; details: ATCC 11230, 24 h, read-out: IZ
Summary of the method: (§1)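 Disk diffusion with sterile 6 mm discs loaded with DMSO solutions of the test agents and placed on inoculated agar. Bacteria were pre-grown in Nutrient Broth at 30 °C for 24 h, and plates were incubated at 35 °C for 24 h. Each plate carried a reference antibiotic disc matched to the organism, and a DMSO-only solvent control was run.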

Staphylococcus aureus = assay: Antibacterial activity against Staphylococcus aureus ATCC 6538 at 5 ug after 24 hrs by agar disk diffusion assay; assay type: functional; details: ATCC 6538, 24 h, read-out: IZ
Summary of the method: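 Sterile 6 mm paper discs were loaded with ligand solution freshly prepared in DMSO and placed on inoculated agar. The inoculum came from broth cultures: bacteria in Nutrient Broth at 30 °C for 24 h, yeasts in Malt Extract Broth for 48 h. Plates were incubated at 35 °C for 24 h (bacteria) or 25 °C for 72 h (yeasts). A DMSO solvent control and a reference antibiotic disc were included on each plate.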

Klebsiella pneumoniae = assay: Antibacterial activity against Klebsiella pneumoniae UC57 at 5 ug after 24 hrs by agar disk diffusion assay; assay type: functional; details: UC57, 24 h, read-out: IZ; summary of the method: as §1
[1] = system: Mycolicibacterium smegmatis; assay: Antibacterial activity against Mycobacterium smegmatis CCM 2067 at 5 ug after 24 hrs by agar disk diffusion assay; assay type: functional; details: CCM 2067, 24 h, read-out: IZ; summary of the method: as §1
Listeria monocytogenes = assay: Antibacterial activity against Listeria monocytogenes ATCC 15313 at 5 ug after 24 hrs by agar disk diffusion assay; assay type: functional; details: ATCC 15313, 24 h, read-out: IZ; summary of the method: as §1
Pseudomonas aeruginosa = assay: Antibacterial activity against Pseudomonas aeruginosa ATCC 27853 at 5 ug after 24 hrs by agar disk diffusion assay; assay type: functional; details: ATCC 27853, 24 h, read-out: IZ; summary of the method: as §1
Micrococcus luteus = assay: Antibacterial activity against Micrococcus luteus La 2971 at 5 ug after 24 hrs by agar disk diffusion assay; assay type: functional; details: La 2971, 24 h, read-out: IZ; summary of the method: as §1
Bacillus cereus = assay: Antibacterial activity against Bacillus cereus ATCC 7064 at 5 ug after 24 hrs by agar disk diffusion assay; assay type: functional; details: ATCC 7064, 24 h, read-out: IZ; summary of the method: as §1
Proteus vulgaris = assay: Antibacterial activity against Proteus vulgaris ATCC 8427 at 5 ug after 24 hrs by agar disk diffusion assay; assay type: functional; details: ATCC 8427, 24 h, read-out: IZ; summary of the method: as §1
[2] = system: Hanseniaspora guilliermondii; assay: Antifungal activity against Hanseniaspora guilliermondii DSM 3432 after 24 hrs by broth micro dilution method; assay type: functional
Summary of the method: (§2)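 Broth microdilution was run in cation-adjusted Mueller Hinton Broth. Compounds were dissolved in DMSO at 2 mg mL^-1 and serially diluted two-fold. Yeast precultures were grown in Malt Extract Broth for 48 h. The final inoculum was about 10⁶ cfu mL^-1, and plates were incubated at 37 °C for 24 h. The MIC was read from this series.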

Rhodotorula mucilaginosa [3] = assay: Antifungal activity against Rhodotorula rubra DSM 70403 after 24 hrs by broth micro dilution method; assay type: functional; summary of the method: as §2
Candida albicans = assay: Antifungal activity against Candida albicans ATCC 10231 after 24 hrs by broth micro dilution method; assay type: functional; summary of the method: as §2
Kluyveromyces marxianus [4] = assay: Antifungal activity against Kluyveromyces fragilis NRRL 2415 after 24 hrs by broth micro dilution method; assay type: functional; summary of the method: as §2
Kluyveromyces marxianus [5] = assay: Antifungal activity against Kluyveromyces fragilis NRRL 2415 at 100 ug after 72 hrs by agar disk diffusion assay; assay type: functional, organism-based
Summary of the method: (§3)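 Yeasts were pre-grown in Malt Extract Broth for 48 h. Sterile 6 mm discs loaded with compound solutions freshly made in DMSO were placed on inoculated agar and incubated at 25 °C for 72 h. The medium was supplemented with DMSO as a solvent control, and an appropriate reference antifungal disc was added to each plate.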

[6] = system: Hanseniaspora guilliermondii; assay: Antifungal activity against Hanseniaspora guilliermondii DSM 3432 at 100 ug after 72 hrs by agar disk diffusion assay; assay type: functional, organism-based; summary of the method: as §3
Debaryomyces hansenii [7] = assay: Antifungal activity against Debaryomyces hansenii DSM 70238 at 100 ug after 72 hrs by agar disk diffusion assay; assay type: functional, organism-based; summary of the method: as §3
Rhodotorula mucilaginosa [8] = assay: Antifungal activity against Rhodotorula rubra DSM 70403 at 100 ug after 72 hrs by agar disk diffusion assay; assay type: functional, organism-based; summary of the method: as §3
Debaryomyces hansenii [9] = assay: Antifungal activity against Debaryomyces hansenii DSM 70238 after 24 hrs by broth micro dilution method; assay type: functional; summary of the method: as §2

Compound	zone of inhibition at 5 µg/disc (Escherichia coli)	zone of inhibition at 5 µg/disc (Staphylococcus aureus)	zone of inhibition at 5 µg/disc (Klebsiella pneumoniae)	zone of inhibition at 5 µg/disc [1]	zone of inhibition at 5 µg/disc (Listeria monocytogenes)	zone of inhibition at 5 µg/disc (Pseudomonas aeruginosa)	zone of inhibition at 5 µg/disc (Micrococcus luteus)	zone of inhibition at 5 µg/disc (Bacillus cereus)	zone of inhibition at 5 µg/disc (Proteus vulgaris)	MIC [2]	MIC (Rhodotorula mucilaginosa [3])	MIC (Candida albicans)	MIC (Kluyveromyces marxianus [4])	inhibition zone (IZ) (Kluyveromyces marxianus [5])	inhibition zone (IZ) [6]	inhibition zone (IZ) (Debaryomyces hansenii [7])	inhibition zone (IZ) (Rhodotorula mucilaginosa [8])	MIC (Debaryomyces hansenii [9])
CC1COc2c(N3CCN(C)CC3)c(F)cc3c(=O)c(C(=O)O)cn1c23 (stereo not drawn) [OFLOXACIN]	30 mm	24 mm	28 mm	32 mm	30 mm	28 mm	28 mm	44 mm	30 mm									
NYSTATIN										3.12 µg/mL	6.25 µg/mL	3.12 µg/mL	6.25 µg/mL	20 mm	21 mm	16 mm	18 mm	12.5 µg/mL
